Screening results deposited in PubChem BioAssay by several laboratories.
Compounds with a hit are over-represented: about 1.5% of the library has one in this group of screens.
Jurkat NFkB inh = lowers PMA/ionomycin-induced NF-kB signal in Jurkat cells; PMA/ionomycin-induced NF-kB luciferase reporter, luminescence; inhibition, % at 4 µM; 330,000 tested, 0.53% active; in the data active means inhibition above about 50%
NR2E3 ag-1 = NR2E3 (human) agonism | Q9Y5X4 | GST-NR2E3/biotin-RetCOR TR-FRET, 1536-well | inhibition of corepressor binding, % at 4.78 µM | 320,000 tested, 0.12% active | AID 2300;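 active means percent inhibition above the cutoff of mean plus 3 SD of all tested compounds, set per screening campaign, cut at about 20% in these data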
Target sequence (Q9Y5X4 whole entry, looked up): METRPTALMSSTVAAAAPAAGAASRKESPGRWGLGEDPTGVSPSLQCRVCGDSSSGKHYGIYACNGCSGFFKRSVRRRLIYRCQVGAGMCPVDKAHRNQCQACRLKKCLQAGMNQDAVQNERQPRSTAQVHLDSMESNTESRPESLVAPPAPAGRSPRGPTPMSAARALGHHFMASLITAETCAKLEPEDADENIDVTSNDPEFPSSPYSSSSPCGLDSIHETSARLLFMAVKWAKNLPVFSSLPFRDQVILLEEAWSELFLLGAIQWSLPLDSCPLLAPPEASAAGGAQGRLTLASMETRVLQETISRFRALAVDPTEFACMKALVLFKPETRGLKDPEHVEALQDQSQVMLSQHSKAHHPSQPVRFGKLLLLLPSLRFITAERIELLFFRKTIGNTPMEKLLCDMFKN
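Test system – NR2E3–RetCOR corepressor complex · Quantity – NR2E3 fusion 1.35 nM · Buffer or medium – Tris pH 7.5 · Incubation – Compound–protein incubation for 5 h at 4 °C · Technique – TR-FRET, Eu(K)-anti-GST donor, streptavidin-D2 acceptor, ex 340, em 617/671 nm · Evaluation – percent inhibition of 671/617 nm emission ratio versus biotin and DMSO controls · Plate – 1536-well format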
GalR3 antagonist = antagonists of human GalR3 | O60755 | HEK293 GalR3-CNG cAMP membrane potential fluorescence; galR3 body fused to GalR1 C-terminus | inhibition, % at 3 µM | 360,000 tested, 0.44% active;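 active means inhibition above the screen-wide average plus 3 SD, cut at about 13% in these data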;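 further: forskolin and galanin both at EC90 stimulate the cells; cAMP rise reported by CNG channel membrane potential dye signal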
Target sequence (O60755 1-299 limits assumed): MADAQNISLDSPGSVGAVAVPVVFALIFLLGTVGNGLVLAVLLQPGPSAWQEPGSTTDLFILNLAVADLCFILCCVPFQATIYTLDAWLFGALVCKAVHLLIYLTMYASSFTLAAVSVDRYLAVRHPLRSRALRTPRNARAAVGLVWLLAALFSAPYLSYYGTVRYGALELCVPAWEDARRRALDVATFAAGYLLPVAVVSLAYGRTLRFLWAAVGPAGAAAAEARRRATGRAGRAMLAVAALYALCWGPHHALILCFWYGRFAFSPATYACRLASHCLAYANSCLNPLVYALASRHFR
GASC-1 inh = blocks human GASC-1 demethylase activity; Q9H3R0; GST-JMJD2C(1-420) H3K9me3 demethylation, DELFIA europium; inhibition, % at 2.35 µM; 330,000 tested, 0.069% active; AID 2099;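 active means more than half of a compound's replicate wells show inhibition beyond 50%, single wells judged on their own value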;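 further: signal counts dimethyl H3K9 product captured on neutravidin plate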
NR2E3 ag-2 = human photoreceptor-specific nuclear receptor agonism. 360,000 tested, 0.35% active. inhibition of corepressor binding, % at 3.98 µM. CHO-S Gal4-NCOR/VP16-NR2E3 two-hybrid, luciferase;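 active means inhibition above the mean of all tested compounds plus 3 SD, cut at about 70% in these data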;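 further: higher means lower luciferase signal from less NR2E3 corepressor binding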
697 NFkB inh = inhibitors of the PMA/ionomycin-induced NF-kB reporter in 697 B cells | 330,000 tested, 0.33% active | inhibition, % at 4 µM | 697 B-cell NF-kB luciferase reporter, 16 h; in the data active means inhibition above about 35%
Jurkat NFkB conf = inhibitors of the PMA/ionomycin-induced NF-kB reporter in Jurkat cells, retest | inhibition, % at 4 µM | AID 435020 | 2,700 tested, 27% active | shares compounds with Jurkat NFkB inh | Jurkat NF-kB luciferase, 16 h;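 active means inhibition reaching about 45% at 4 µM in either replicate, limit read from the data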
697 NFkB conf = lowers PMA/ionomycin-induced NF-kB signal in 697 B cells | inhibition, % at 4 µM | AID 449746 | shares compounds with 697 NFkB inh | 2,000 tested, 35% active | 697 B-cell NF-kB luciferase, 16 h; in the data active means inhibition mostly above about 28%, no sharp cut-off; inactive means mostly below about 22%
NR2E3 ag conf = NR2E3 agonism confirmed in two-hybrid assay | shares compounds with NR2E3 ag-2 | 2,300 tested, 51% active | inhibition, % at 3.98 µM | CHO-S mammalian two-hybrid NR2E3-NCOR, luciferase luminescence;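 active means average inhibition above a cutoff equal to the mean inhibition of all tested compounds plus one SD, cut at about 70% in these data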
VP16 counter = reduces GAL4-VP16 reporter signal in NR2E3 counterscreen | shares compounds with NR2E3 ag-2 | CHO-S GAL4-VP16 luciferase reporter, luminescence | inhibition, % at 3.98 µM | 2,300 tested, 29% active | AID 624379;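 active means mean inhibition above a cutoff equal to the average over all tested compounds plus one standard deviation, cut at about 70% in these data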;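 further: luciferase from a UAS reporter driven by GAL4-VP16 transactivation; higher means less reporter light so more repression of VP16 activity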
GalR3 antag conf = confirmation of human galanin receptor 3 antagonists; HEK293 GalR3 CNG cAMP biosensor, membrane potential fluorescence; galR3 fused to GalR1 carboxy tail; challenged with forskolin and galanin at EC90; AID 652245; shares compounds with GalR3 antagonist; 1,600 tested, 59% active; inhibition, % at 3 µM;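 active means inhibition above the primary screen's cutoff, the mean inhibition of all screened compounds plus 3 SD, cut at about 13% in these data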
HEK-CNG parental = acts as nonspecific agonist in parental HEK-CNG cells; shares compounds with GalR3 antagonist; HEK293-CNG parental cells, cAMP membrane potential fluorescence; normalised: DMSO wells 0%, forskolin wells 100%; activation, % at 3 µM; 1,600 tested, 10% active; AID 652268; in the data active means activation above about 1.3%
A number is an active result; - = inactive; . = no result given.

SMILES	Jurkat NFkB inh	NR2E3 ag-1	GalR3 antagonist	GASC-1 inh	NR2E3 ag-2	697 NFkB inh	Jurkat NFkB conf	NR2E3 ag conf	VP16 counter	others
Cc1cc(C)cc(NS(=O)(=O)c2ccc(-c3cnc(C4CC4)o3)cc2)c1	56	-	-	-	-	-	55	-	-
O[C@@H]1[C@@H](O)C=C2CCN3Cc4cc5c(cc4[C@H]1C23)OCO5 (stereo partly drawn)	96	-	.	.	89	-	89	92	85	697 NFkB conf=-
O=C(Nc1ccc(Cc2ccncc2)cc1)c1ccc(S(=O)(=O)N2CCCC2)cc1	50.2	.	72.7	-	-	-	47.1	.	.	GalR3 antag conf=94.2;HEK-CNG parental=-
S=C(NCCCN1CCOCC1)N1CCN(c2nc(-c3ccc(Cl)cc3)cs2)CC1	51	-	20	-	-	-	-	.	.	GalR3 antag conf=-;HEK-CNG parental=-
CC1(C(=O)NS(=O)(=O)Cc2ccccc2)CCN1C(=O)CCc1ccccc1 (stereo not drawn)	.	.	-	.	-	.	.	.	.
O=C(Nc1ccc2ccccc2c1)c1ccc(Cl)cc1Cl	-	-	-	-	-	-	-	.	.	697 NFkB conf=-
Cc1ccc(C(=O)Nc2cnc3ccccc3c2)cc1	59	-	-	-	-	-	73	.	.	697 NFkB conf=-
CCOC(=O)c1ccc(-c2c(-c3cc(OC)c(OC)c(OC)c3)noc2C)cc1F	56.7	-	.	-	-	-	-	.	.	GalR3 antag conf=-;HEK-CNG parental=3.8
O=c1cc(-c2cccc(F)c2)[nH]c2ccccc12	72	-	-	-	-	-	62	.	.
COc1cccc(CN(C)C(=O)c2cc(COc3ccc4ncccc4c3)on2)c1	52.3	-	87.7	-	78.9	-	-	96.6	87.7	GalR3 antag conf=98.8;HEK-CNG parental=-
Cc1csc2ncnc(NC3CCN(Cc4ccccc4)CC3)c12	68	-	96	-	81	-	58	95	86	GalR3 antag conf=108;HEK-CNG parental=-
CCOc1ccc(N2CC(C(=O)N3CCN(C(=O)c4ccco4)CC3)CC2=O)cc1 (stereo not drawn)	-	-	-	-	-	-	.	.	.
O=C(Nc1ccc(Oc2cccnc2)nc1)c1ccc(C(F)(F)F)cc1	50.1	-	76.7	-	-	-	56.5	.	.	GalR3 antag conf=61.4;HEK-CNG parental=-
COc1cccc2c(=O)n(CC(=O)Nc3cccc(F)c3)ccc12	-	-	-	-	-	-	.	.	.
COc1cccc2sc(N3CCN(C(=O)c4ccc([N+](=O)[O-])o4)CC3)nc12	-	-	.	-	-	-	.	-	-
Nc1nc(Cl)cc(N2CCC(c3cc(-c4ccc(Cl)cc4)n[nH]3)CC2)n1	70	-	-	-	91	-	63	98	73
O=C(/C=C/Nc1ccc(Br)cc1F)c1ccco1	-	-	-	-	-	-	.	.	.	697 NFkB conf=-
COc1ccccc1C(=O)N(CCC1CCCN1C)c1nc2ccccc2s1 (stereo not drawn)	-	-	-	-	-	-	-	-	-	697 NFkB conf=-
O=C(Nc1ccc(S(=O)(=O)N2CCCC2)cc1)c1ccc(CN2CCc3ccccc3C2)cc1	74.5	-	95.9	-	-	-	75.1	-	-	GalR3 antag conf=104.8;HEK-CNG parental=-
Nc1nnnn1/N=C/C(Br)=C/c1ccccc1	57	-	-	-	-	-	-	-	-
O=C1CC(c2ccc3c(c2)OCCO3)Oc2ccc([N+](=O)[O-])cc21 (stereo not drawn)	-	-	-	-	-	-	.	.	.	697 NFkB conf=-
O=C(CSc1nnnn1C1CC2CCC1C2)Nc1ccnc2ccccc12 (stereo not drawn)	82.7	-	88.7	.	97.9	94.6	70.9	94.0	92.9	697 NFkB conf=95.9;GalR3 antag conf=117.1;HEK-CNG parental=-
CN1C[C@@H]2[C@@H]3C(=O)N(Cc4ccccc4)C(=O)[C@@H]3[C@](C)(C1=O)N2C(=O)c1ccc(Br)cc1	.	.	-	.	-	.	.	.	.
CCCC(=O)N1CCC1(C)C(=O)Nc1scc(C)c1C#N (stereo not drawn)	.	.	.	.	-	.	.	.	.
Cc1ccc(NC(CC(=O)c2ccccc2)C(=O)O)cc1Cl (stereo not drawn)	-	-	-	-	-	-	-	.	.	697 NFkB conf=-
SMILES	Jurkat NFkB inh	NR2E3 ag-1	GalR3 antagonist	GASC-1 inh	NR2E3 ag-2	697 NFkB inh	Jurkat NFkB conf	NR2E3 ag conf	VP16 counter	others
Cc1ccc(C(=O)N/N=C/c2ccc([N+](=O)[O-])s2)cc1	64	-	-	-	-	38	48	-	-	697 NFkB conf=-
CCOc1ccc(NC(=O)C(=O)NCCCn2ccnc2)cc1	-	-	-	-	-	-	.	.	.
CCOC(=O)c1[nH]c(C)c(C(=O)Nc2ccc(C)cc2C)c1C	53	-	.	-	-	-	-	.	.
Cc1cccc(N(C)S(=O)(=O)c2c(C)[nH]c(C)c2C(=O)N2CCCC2)c1	-	-	-	-	-	-	.	.	.
COc1ccc(NC(=O)COc2cc(C)cc(C)c2)cc1S(=O)(=O)N1CCCCC1	57	-	-	-	-	-	-	.	.
CCOC(=O)c1c(C)[nH]c(N=Nc2cccc(C)c2)c1C	-	-	-	-	-	-	.	.	.
COC1CCC2(C)C(=CCC3C4CC(O)CC4(C)CCC32)C1 (stereo not drawn)	.	.	-	.	-	.	.	.	.
Cc1ccc[n+](C2C(c3ccc([N+](=O)[O-])cc3)C(C#N)=C([S-])NC2(O)C2CC2)c1 (stereo not drawn)	-	-	-	-	-	-	.	.	.
O=C(NCCNCCO)C1(C(F)(F)F)C/C(=C\CCO)CCCO1 (stereo not drawn)	54.2	-	-	-	-	60.6	83.2	.	.	697 NFkB conf=58.5
COC(=O)c1cn(NC(=O)c2cc([N+](=O)[O-])ccc2F)c(=O)c2ccccc12	97	-	-	-	91	-	90	82	-
O=C(c1ccc([N+](=O)[O-])o1)N1CCN(c2nc3c(Cl)cccc3s2)CC1	-	-	-	-	-	-	.	.	.
